Assay results reported in ChEMBL document CHEMBL1811870, “Synthesis, gp120 binding and anti-HIV activity of fatty acid esters of 1,1-linked disaccharides” (Bioorg Med Chem, 2011).
The source made the active and inactive calls. No cut-off for these calls is given here.

Assays:
[1] = system: Human immunodeficiency virus; assay: Antiviral activity against HIV NL-Lai infected in human TZM-bl cells assessed as inhibition of viral infection after 24 hrs by luciferase assay; format: functional, organism-based; details: Human immunodeficiency virus 1, NL-Lai
In short: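 TZM-bl cells (2×10^4/well) adhered overnight, then infected with X4 NL-Lai virus (from 293T transfection, titered on TZM-bl) with 20 μg/mL DEAE dextran and serial dilutions of compound. Luciferase read 24 h post infection and normalized to virus-only wells. IC50 taken from curve fit of data pooled from at least three independent experiments.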

[2] = Cytotoxicity against human TZM-bl cells up to 200 uM after 24 hrs by MTS assay; format: cell-based
In short: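 TZM-bl cells were seeded and left overnight, then exposed to serial dilutions starting at 200 μM for 24 h. MTS dye reduction was read as OD at 490 nm and normalized to cells in medium only.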

[3] = system: Human immunodeficiency virus 1; assay: Binding affinity to HIV1 3B R15K V3 loop of gp-120 using monomolecular film after 2 to 3 hrs by microtensiometer analysis
In short: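 Glycolipid monolayers spread from hexane-chloroform-ethanol onto a pure water subphase at various initial surface pressures, with 5 min allowed for solvent evaporation, at 20°C ± 1°C. Critical pressure of insertion extrapolated to zero Δπ; surface pressure accuracy ± 0.25 mN/m.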

[4] = system: Human immunodeficiency virus; assay: Antiviral activity against HIV NL-Lai infected in human TZM-bl cells assessed as inhibition of viral infection at 100 uM treated 4 hrs after viral infection measured after 24 hrs by luciferase assay; format: functional, organism-based
In short: (§1)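 TZM-bl cells infected with NL-Lai (X4) virus. Compounds at 100 μM were given either before infection or 4 h after infection. In the post-infection arm, unbound virus was washed off with PBS and fresh medium containing compound was added. T20 and AMD3100 controls were used at 2 μM. Luciferase was read 24 h later. Mean ± SD of triplicates.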

[5] = system: Human immunodeficiency virus; assay: Antiviral activity against HIV NL-Lai infected in human TZM-bl cells assessed as inhibition of viral infection at 100 uM treated before viral infection measured after 24 hrs by luciferase assay; format: functional, organism-based; in short: as §1
[6] = Critical micelle concentration of the compound; format: physicochemical
In short: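 Glycolipid stocks in hexane:chloroform:ethanol (11:5:4) were injected 1:1000 into water, with surface tension recorded continuously on a microtensiometer. CMC was taken as the concentration above which surface tension no longer fell. Measured in triplicate.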

Compound	IC50 [1]	Activity [2]	CPI [3]	inhibition [4]	inhibition [5]	CMC [6]
CCCCCCCCCCCCCCCC(=O)OC[C@H]1O[C@H](OC)[C@@H](O)[C@@H](O)[C@@H]1OC(=O)CCCCCCCCCCCCCCC	> 100 µM	Non-toxic	18 mN/meter			
CCCCCCCCCCCCCCCC(=O)OC[C@H]1O[C@H](O[C@@H]2O[C@H](CO)[C@H](O)[C@H](O)[C@H]2O)[C@@H](O)[C@@H](O)[C@@H]1OC(=O)CCCCCCCCCCCCCCC	> 100 µM	Non-toxic	18 mN/meter			
CCCCCCCCCCCCCCCC(=O)OC[C@H]1O[C@H](O[C@H]2O[C@H](CO)[C@H](O)[C@H](O)[C@H]2O)[C@@H](O)[C@@H](O)[C@@H]1O	48.4 µM	Non-toxic		inactive	Active	
CCCCCCCCCCCCCCCC(=O)OC[C@H]1O[C@H](OC)[C@@H](O)[C@@H](O)[C@@H]1O	> 100 µM	Non-toxic	18 mN/meter			13 µM
CCCCCCCCCCCCC/C=C/[C@@H](O)[C@H](CO[C@@H]1O[C@H](CO)[C@H](O)[C@H](O)[C@H]1O)NC(=O)C(O)CCCCCCCCCCCCCCCCCCCCCC (some centres undefined)		Non-toxic	22 mN/meter			
CCCCCCCCCCCC(=O)OCC(O)CO (centres undefined) [GLYCEROL MONOLAURATE]	> 100 µM					
CCCCCCCCCCCCCCCC(=O)O[C@@H]1[C@H](O)[C@@H](O[C@@H]2O[C@H](CO)[C@H](O)[C@H](O)[C@H]2O)O[C@H](CO)[C@H]1O	76 µM	Non-toxic	18 mN/meter	inactive	Active	12 µM
CCCCCCCCCCCCCCCC(=O)OC[C@H]1O[C@H](O[C@@H]2O[C@H](CO)[C@H](O)[C@H](O)[C@H]2O)[C@@H](O)[C@@H](O)[C@@H]1O	> 100 µM	Non-toxic	18 mN/meter			9.8 µM
c1cc(CN2CCCNCCNCCCNCC2)ccc1CN1CCCNCCNCCCNCC1				inactive	Active	
CCCCCCCCCCCCCCCCO[C@@H]1O[C@H](CO)C(O)[C@H](O)[C@H]1O (single isomer, unassigned)	43.5 µM	Non-toxic		inactive	Active	
CCCCCCCCCCCCCCCC(=O)OC[C@H]1O[C@H](O[C@@H]2O[C@H](CO)[C@@H](O)[C@H](O)[C@H]2O)[C@@H](O)[C@@H](O)[C@@H]1O	52.5 µM	Non-toxic	18 mN/meter	inactive	Active	10 µM
